Assay results reported in ChEMBL document CHEMBL1128557, “Synthesis, antitumor activity, and chemical properties of silaplatin and related platinum (II) and platinum (IV) complexes derived from beta-silyl amines” (J Med Chem, 1995).

Key:
Tumor Cell line [1] = test: The compound was evaluated in vitro for the log10 molecular concentration that caused 50 % of 60 human tumor cell line kills; assay type: ADME, cell-based
How it was run: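 Human tumor cell lines (leukemia, non-small-cell lung, ovarian, renal) were preincubated 24 h. Platinum complexes were then added as five 10-fold dilutions, 0.01–100 μM, for 48 h, followed by in situ fixation and staining, with solubilized stain read spectrophotometrically. Log LC50 (50% cell kill) was averaged across cell lines within one experiment.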

Tumor Cell line [2] = test: Evaluated in vitro for the log10 molecular concentration that caused […] tumor growth of 60 human tumor cell lines.; assay type: functional, cell-based
How it was run: (§1)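 Cells preincubated 24 h, then exposed to the agent at five 10-fold dilutions (0.01–100 μM for the platinum complexes) for 48 h. Cells fixed in situ and stained; solubilized stain read spectrophotometrically. Panel of leukemia, non-small-cell lung, ovarian and renal lines. Log GI50 or TGI taken per cell line in one experiment, then averaged across lines.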

Tumor Cell line [3] = test: Evaluated in vitro for the log10 molecular concentration that caused 50 % inhibition of tumor growth of 60 human tumor cell lines; assay type: functional, cell-based; how it was run: as §1
Mus musculus [4] = test: The compound was evaluated for the median survival time (MST) in mice infected with cisplatin sensitive L1210 Leukemia (dose 40 mg/kg, ip), day 1; assay type: functional, organism-based; design: dose 40 mg/kg
How it was run: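 On day 0, 10⁵ parent or cisplatin-resistant L1210 cells were implanted ip into CD2F1 mice, 6 or 10 per dose group (20 or 30 controls). Dosing was ip on days 1, 5 and 9 in saline plus Tween 80. Median survival time was taken from dying mice only, excluding day-30 survivors. Both sublines were tested concurrently.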

Mus musculus [5] = test: The compound was evaluated for the median survival time (MST) in mice infected with cisplatin sensitive L1210 Leukemia (dose 10 mg/kg, ip), day 1; assay type: functional, organism-based; design: dose 10 mg/kg
How it was run: (§2)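 CD2F1 mice implanted ip on day 0 with 10^5 L1210/0 (parent) leukemia cells, in groups of 6 or 10 (20 or 30 controls). Complexes given ip in saline plus Tween 80 on days 1, 5 and 9. BWC is the group mean weight change, day 5 minus day 1. MST is median survival and %ILS is calculated from MST, both from dying mice only, excluding day 30 survivors.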

Mus musculus [6] = test: The compound was evaluated for the median survival time (MST) in mice infected with cisplatin sensitive L1210 Leukemia (dose 40 mg/kg, ip), day 5; assay type: functional, organism-based; design: dose 40 mg/kg; how it was run: as §2
Mus musculus [7] = test: The compound was evaluated for the mean body weight change (BWC) in mice infected with cisplatin sensitive L1210 Leukemia (dose 80 mg/kg, ip),day 1; assay type: functional, organism-based; design: dose 80 mg/kg; how it was run: as §2
Mus musculus [8] = test: The compound was evaluated for the mean body weight change (BWC) in mice infected with cisplatin sensitive L1210 Leukemia (dose 40 mg/kg, ip),day 1; assay type: functional, organism-based; design: dose 40 mg/kg; how it was run: as §2
Mus musculus [9] = test: The compound was evaluated for the median survival time (MST) in mice infected with cisplatin sensitive L1210 Leukemia (dose 80 mg/kg, ip), day 5; assay type: functional, organism-based; design: dose 80 mg/kg; how it was run: as §2
Mus musculus [10] = test: The compound was evaluated for the median survival time (MST) in mice infected with cisplatin sensitive L1210 Leukemia (dose 20 mg/kg, ip), day 5; assay type: functional, organism-based; design: dose 20 mg/kg; how it was run: as §2
Mus musculus [11] = test: The compound was evaluated for the median survival time (MST) in mice infected with cisplatin sensitive L1210 Leukemia (dose 80 mg/kg, ip), day 1; assay type: functional, organism-based; design: dose 80 mg/kg; how it was run: as §2
Mus musculus [12] = test: The compound was evaluated for the mean body weight change (BWC) in mice infected with cisplatin sensitive L1210 Leukemia (dose 20 mg/kg, ip),day 5; assay type: functional, organism-based; design: dose 20 mg/kg; how it was run: as §2
Mus musculus [13] = test: The compound was evaluated for the mean body weight change (BWC) in mice infected with cisplatin sensitive L1210 Leukemia (dose 40 mg/kg, ip),day 5; assay type: functional, organism-based; design: dose 40 mg/kg; how it was run: as §2
Mus musculus [14] = test: The compound was evaluated for the mean body weight change (BWC) in mice infected with cisplatin sensitive L1210 Leukemia (dose 10 mg/kg, ip),day 5; assay type: functional, organism-based; design: dose 10 mg/kg; how it was run: as §2
Mus musculus [15] = test: The compound was evaluated for the mean body weight change (BWC) in mice infected with cisplatin sensitive L1210 Leukemia (dose 80 mg/kg, ip),day 5; assay type: functional, organism-based; design: dose 80 mg/kg; how it was run: as §2
Mus musculus [16] = test: The compound was evaluated for the mean body weight change (BWC) in mice infected with cisplatin sensitive L1210 Leukemia (dose 10 mg/kg, ip),day 1; assay type: functional, organism-based; design: dose 10 mg/kg; how it was run: as §2
Mus musculus [17] = test: The compound was evaluated for the median survival time (MST) in mice infected with cisplatin sensitive L1210 Leukemia (dose 10 mg/kg, ip), day 5; assay type: functional, organism-based; design: dose 10 mg/kg; how it was run: as §2

Substance	GI50 (Tumor Cell line [3]) [µM]	Log LC50 (Tumor Cell line [1])	TGI (Tumor Cell line [2]) [µM]	also measured
CISPLATIN [listing 1 of 2 here]		> -3.35		
CARBOPLATIN [listing 1 of 2 here]		> -3.61		
[Bis(aminomethyl)tetramethylenesilane]dichloropaltinum(II)		> -4		
[Bis(aminomethyl)dimethylsilane]tetrachloroplatinum(IV) [listing 1 of 2 here]		> -4.02		
[Bis(aminomethyl)dimethylsilane]dichloroplatinum (II)		> -4.01		
cis-Bis[[(trimethylsilyl)methyl]amino]tetrachloroplatinum(IV)	5.89		22.9	
[Bis(aminomethyl)dimethylsilane]tetrachloroplatinum(IV) [listing 2 of 2 here]	4.79		41.7	MST (Mus musculus [4]): 27 days; MST (Mus musculus [5]): 18.5 days; MST (Mus musculus [6]): 21 days; BWC (Mus musculus [7]): -5 g; BWC (Mus musculus [8]): -2.4 g; MST (Mus musculus [9]): 10 days; MST (Mus musculus [10]): 19 days; MST (Mus musculus [11]): 8.3 days; BWC (Mus musculus [12]): -0.6 g; BWC (Mus musculus [13]): -1.3 g; BWC (Mus musculus [14]): 0.1 g; BWC (Mus musculus [15]): -3.4 g; BWC (Mus musculus [16]): 0 g; MST (Mus musculus [17]): 15 days

Second part, led by results:

GI50 (Tumor Cell line [3]) [µM]	Substance	Log LC50 (Tumor Cell line [1])	TGI (Tumor Cell line [2]) [µM]	also measured
3.02	[Bis(aminomethyl)diethylsilane]tetrachloroplatinum(IV)		46.8	
107	CARBOPLATIN [listing 2 of 2 here]		214	
11.7	[Bis(aminomethyl)pentamethylenesilane]dichloropaltinum(II)		67.6	
4.47	CISPLATIN [listing 2 of 2 here]		33.9	
